Results from ChEMBL document CHEMBL4689842, “EUbOPEN Chemogenomics Library wave 1” (2021).

Tested on: U2OS
Assay: Multiplex assay against U2OS
Type: toxicity, cell-based
Conditions: human
Outline: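 Values for tubulin, mitochondrial-mass and membrane-permeability phenotypes are per cents of cells with healthy nuclei. These cells were identified by CellPathfinder machine-learning gating of live cells that had been stained at seeding with Hoechst33342, BioTracker Green Microtubule Cytoskeleton Dye, MitoTracker Red and Annexin V Alexa Fluor 680 and imaged on a CQ1 microscope at 37°C and 5% CO2 after compound addition. The gating first set Hoechst high-intensity objects apart from normal cells, then split normal cells into healthy, pyknosed or fragmented nuclei, and pyknosed cells into mitotic or apoptotic.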

[1] = 12 h, 1 µM, compound concentration 1 uM, replicate 1
[2] = 12 h, 1 µM, compound concentration 1 uM, replicate 2
[3] = 12 h, 10 µM, compound concentration 10 uM, replicate 1
[4] = 12 h, 10 µM, compound concentration 10 uM, replicate 2
[5] = 24 h, 1 µM, compound concentration 1 uM, replicate 1
[6] = 24 h, 1 µM, compound concentration 1 uM, replicate 2
[7] = 24 h, 10 µM, compound concentration 10 uM, replicate 1
[8] = 24 h, 10 µM, compound concentration 10 uM, replicate 2
[9] = 48 h, 1 µM, compound concentration 1 uM, replicate 1
[10] = 48 h, 1 µM, compound concentration 1 uM, replicate 2
[11] = 48 h, 10 µM, compound concentration 10 uM, replicate 1
[12] = 48 h, 10 µM, compound concentration 10 uM, replicate 2

Cc1ccc(C(=O)Nc2cccc(C(F)(F)F)c2)cc1Nc1nc(-c2cccnc2)nc2c1cnn2C
Population Apoptotic (%) [1]: 41%
Population Fragmented Nuclei (%) [1]: 18%
Population Healthy Nuclei (%) [1]: 63%
Population Hoechst High Intensity Objects (%) [1]: 10%
Population Membrane Permeable-Phenotype (%) [1]: 8%
Population Mitochondria Different-Phenotype (%) [1]: 12%
Population Mitotic Cells (%) [1]: 58%
Population Normal (%) [1]: 89%
Population Pyknosed Nuclei (%) [1]: 18%
Population Tubulin-Different-Phenotype (%) [1]: 13%
Total Cell Count [1]: 151
Population Apoptotic (%) [2]: 50%
Population Fragmented Nuclei (%) [2]: 14%
Population Healthy Nuclei (%) [2]: 73%
Population Hoechst High Intensity Objects (%) [2]: 3%
Population Membrane Permeable-Phenotype (%) [2]: 6%
Population Mitochondria Different-Phenotype (%) [2]: 25%
Population Mitotic Cells (%) [2]: 50%
Population Normal (%) [2]: 96%
Population Pyknosed Nuclei (%) [2]: 12%
Population Tubulin-Different-Phenotype (%) [2]: 14%
Total Cell Count [2]: 101
Population Apoptotic (%) [3]: 69%
Population Fragmented Nuclei (%) [3]: 13%
Population Healthy Nuclei (%) [3]: 48%
Population Hoechst High Intensity Objects (%) [3]: 6%
Population Membrane Permeable-Phenotype (%) [3]: 53%
Population Mitochondria Different-Phenotype (%) [3]: 87%
Population Mitotic Cells (%) [3]: 30%
Population Normal (%) [3]: 93%
Population Pyknosed Nuclei (%) [3]: 38%
Population Tubulin-Different-Phenotype (%) [3]: 98%
Total Cell Count [3]: 147
Population Apoptotic (%) [4]: 61%
Population Fragmented Nuclei (%) [4]: 18%
Population Healthy Nuclei (%) [4]: 42%
Population Hoechst High Intensity Objects (%) [4]: 8%
Population Membrane Permeable-Phenotype (%) [4]: 78%
Population Mitochondria Different-Phenotype (%) [4]: 92%
Population Mitotic Cells (%) [4]: 38%
Population Normal (%) [4]: 91%
Population Pyknosed Nuclei (%) [4]: 39%
Population Tubulin-Different-Phenotype (%) [4]: 100%
Total Cell Count [4]: 66
Population Apoptotic (%) [5]: 42%
Population Fragmented Nuclei (%) [5]: 10%
Population Healthy Nuclei (%) [5]: 75%
Population Hoechst High Intensity Objects (%) [5]: 9%
Population Membrane Permeable-Phenotype (%) [5]: 2%
Population Mitochondria Different-Phenotype (%) [5]: 14%
Population Mitotic Cells (%) [5]: 57%
Population Normal (%) [5]: 90%
Population Pyknosed Nuclei (%) [5]: 13%
Population Tubulin-Different-Phenotype (%) [5]: 8%
Total Cell Count [5]: 153
Population Apoptotic (%) [6]: 27%
Population Fragmented Nuclei (%) [6]: 12%
Population Healthy Nuclei (%) [6]: 72%
Population Hoechst High Intensity Objects (%) [6]: 3%
Population Membrane Permeable-Phenotype (%) [6]: 7%
Population Mitochondria Different-Phenotype (%) [6]: 29%
Population Mitotic Cells (%) [6]: 72%
Population Normal (%) [6]: 96%
Population Pyknosed Nuclei (%) [6]: 14%
Population Tubulin-Different-Phenotype (%) [6]: 16%
Total Cell Count [6]: 101
Population Healthy Nuclei (%) [7]: 16%
Population Hoechst High Intensity Objects (%) [7]: 4%
Population Membrane Permeable-Phenotype (%) [7]: 80%
Population Mitochondria Different-Phenotype (%) [7]: 100%
Population Mitotic Cells (%) [7]: 10%
Population Normal (%) [7]: 95%
Population Pyknosed Nuclei (%) [7]: 57%
Total Cell Count [7]: 166
Population Apoptotic (%) [8]: 90%
Population Fragmented Nuclei (%) [8]: 26%
Population Healthy Nuclei (%) [8]: 11%
Population Hoechst High Intensity Objects (%) [8]: 20%
Population Membrane Permeable-Phenotype (%) [8]: 100%
Population Mitochondria Different-Phenotype (%) [8]: 75%
Population Mitotic Cells (%) [8]: 9%
Population Normal (%) [8]: 79%
Population Pyknosed Nuclei (%) [8]: 61%
Population Tubulin-Different-Phenotype (%) [8]: 100%
Total Cell Count [8]: 77
Population Apoptotic (%) [9]: 58%
Population Fragmented Nuclei (%) [9]: 11%
Population Healthy Nuclei (%) [9]: 80%
Population Hoechst High Intensity Objects (%) [9]: 4%
Population Membrane Permeable-Phenotype (%) [9]: 6%
Population Mitochondria Different-Phenotype (%) [9]: 22%
Population Mitotic Cells (%) [9]: 41%
Population Normal (%) [9]: 95%
Population Pyknosed Nuclei (%) [9]: 8%
Population Tubulin-Different-Phenotype (%) [9]: 10%
Total Cell Count [9]: 140
Population Apoptotic (%) [10]: 70%
Population Fragmented Nuclei (%) [10]: 7%
Population Healthy Nuclei (%) [10]: 78%
Population Hoechst High Intensity Objects (%) [10]: 10%
Population Membrane Permeable-Phenotype (%) [10]: 11%
Population Mitochondria Different-Phenotype (%) [10]: 29%
Population Mitotic Cells (%) [10]: 30%
Population Normal (%) [10]: 89%
Population Pyknosed Nuclei (%) [10]: 14%
Population Tubulin-Different-Phenotype (%) [10]: 22%
Total Cell Count [10]: 93
Population Apoptotic (%) [11]: 96%
Population Fragmented Nuclei (%) [11]: 35%
Population Healthy Nuclei (%) [11]: 10%
Population Hoechst High Intensity Objects (%) [11]: 10%
Population Membrane Permeable-Phenotype (%) [11]: 100%
Population Mitochondria Different-Phenotype (%) [11]: 100%
Population Mitotic Cells (%) [11]: 3%
Population Normal (%) [11]: 90%
Population Pyknosed Nuclei (%) [11]: 54%
Population Tubulin-Different-Phenotype (%) [11]: 100%
Total Cell Count [11]: 219
Population Apoptotic (%) [12]: 100%
Population Fragmented Nuclei (%) [12]: 25%
Population Healthy Nuclei (%) [12]: 21%
Population Hoechst High Intensity Objects (%) [12]: 28%
Population Mitotic Cells (%) [12]: 0%
Population Normal (%) [12]: 71%
Population Pyknosed Nuclei (%) [12]: 53%
Total Cell Count [12]: 77
